The source of these data is ChEMBL document CHEMBL3112569, “3-Ketone-4,6-diene ceramide analogs exclusively induce apoptosis in chemo-resistant cancer cells” (Bioorg Med Chem, 2014).

As a reminder, the IC50 is the concentration that inhibits the measured activity by half.

Assay [1] deals with MCF7. The assay is described as follows: Cytotoxicity against human MCF7 cells assessed as colony formation after 10 to 12 days by crystal violet staining assay. Format: functional, cell-based. An outline of the steps:
(§1)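 Colony formation: 1000 cells per well in 10% DMEM, 24 h adhesion, then graded analog dilutions until colonies formed (generally 10–12 days). Fixed in 3% glutaraldehyde 30 min, stained 40 min with 0.2% crystal violet/20% methanol. Colonies over 30 cells hand-counted, normalized to DMSO control, IC50 from dose–response fit.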

Assay [2] in a line: Cytotoxicity against human MCF-7TN-R cells assessed as cell viability after 24 hrs by MTT assay. Format: functional, cell-based. In short, it runs like this: (§2)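 Cells seeded at 7500–10,000 per well in phenol-free DMEM and allowed 24 h to adhere. Exposed to graded analog concentrations (1 to 100 μM) for 24 h, then MTT added for 3–4 h. Formazan dissolved in 20% SDS/50% DMF for 24 h, absorbance read at 550 nm. Expressed as % of DMSO vehicle, run in quadruplicate on three occasions, IC50 from dose–response fit.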
A general note: Tetrazolium dyes change colour on reduction, which living cells bring about.

The test system of assay [3] is MCF7. The assay is described as follows: Cytotoxicity against human MCF7 cells assessed as cell viability after 24 hrs by MTT assay. Format: functional, cell-based. The settings on record: MCF7, 24 h. An outline of the steps: as §2
Assay [4] relates to MDA-MB-231. The assay is described as follows: Cytotoxicity against human MDA-MB-231 cells assessed as colony formation after 10 to 12 days by crystal violet staining assay. Format: functional, cell-based. An outline of the steps:
as §1

Assay [5] deals with MDA-MB-231. Put plainly: Cytotoxicity against human MDA-MB-231 cells assessed as cell viability after 24 hrs by MTT assay. Format: functional, cell-based. To be noted: MDA-MB-231, 24 h. In short, it runs like this: as §2
The nature of assay [6]: Cytotoxicity against human MCF-7TN-R cells assessed as colony formation after 10 to 12 days by crystal violet staining assay. Format: functional, cell-based. In short, it runs like this:
as §1

A further assay has as its system NCI/ADR-RES. Put plainly: Cytotoxicity against human NCI/ADR-RES cells assessed as cell viability after 72 hrs by CellTiter-Glo luminescence assay. Format: functional, cell-based. An outline of the steps:
(§3)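 Cells grown overnight at 4000 per well in RPMI-1640 with 10% FBS, then treated with analogs for 72 h. Viability measured as luminescent ATP after incubation with CellTiter-Glo reagent. Three independent experiments.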
Background: In ATP-based viability assays light output follows the ATP content of the culture.

The subject of assay [7] is MCF7. Put plainly: Cytotoxicity against human MCF7 cells assessed as cell viability after 72 hrs by CellTiter-Glo luminescence assay. Format: functional, cell-based. The settings on record: MCF7, 72 h. In short, it runs like this:
as §3

The test system of a further assay is OVCAR-8. The assay is described as follows: Cytotoxicity against human OVCAR8 cells assessed as cell viability after 72 hrs by CellTiter-Glo luminescence assay. Format: functional, cell-based. The settings on record: OVCAR-8, 72 h. In short, it runs like this:
as §3

Assay [8] addresses T1, Ceramide glucosyltransferase (Homo sapiens) (UniProt Q16739).
T1 sequence (whole entry): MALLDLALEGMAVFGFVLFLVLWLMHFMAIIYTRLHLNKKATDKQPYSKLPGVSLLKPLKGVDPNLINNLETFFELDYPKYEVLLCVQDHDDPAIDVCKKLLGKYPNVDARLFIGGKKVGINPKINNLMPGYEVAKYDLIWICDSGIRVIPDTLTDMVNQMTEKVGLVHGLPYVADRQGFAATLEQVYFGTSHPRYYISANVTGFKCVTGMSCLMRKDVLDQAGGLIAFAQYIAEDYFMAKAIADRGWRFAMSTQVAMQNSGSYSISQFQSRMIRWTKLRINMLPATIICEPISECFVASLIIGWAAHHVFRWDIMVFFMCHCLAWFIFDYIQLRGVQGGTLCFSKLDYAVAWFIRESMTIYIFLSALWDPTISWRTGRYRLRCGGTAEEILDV
The assay is described as follows: Inhibition of GCS in human OVCAR8 cells assessed as decrease in ratio of glucosylceramide to ceramide level at IC50 after 4 hrs by TLC assay. Format: cell-based. To be noted: OVCAR-8.

The target in assay [9] is T1, Ceramide glucosyltransferase (Homo sapiens). Put plainly: Inhibition of GCS in human NCI/ADR-RES cells assessed as decrease in ratio of glucosylceramide to ceramide level at IC50 after 4 hrs by TLC assay. Format: cell-based.
The nature of assay [10]: Cytotoxicity against human MCF7/DX cells assessed as cell viability after 72 hrs by CellTiter-Glo luminescence assay. Format: functional, cell-based. In short, it runs like this: as §3
A short description of assay [11]: Induction of apoptosis in human MCF-7TN-R cells assessed as caspase-9 activation at 2 times IC50 determined from MTT assay after 24 hrs by caspase Glo 9 assay relative to vehicle-treated control. Format: functional. In short, it runs like this:
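MCF-7TN-R cells at 7500–10,000 per well in phenol-free DMEM adhered 24 h, then exposed 24 h at twice the MTT-derived IC50. Caspase-9 activity read by Caspase-Glo 9 luminescence, relative to DMSO vehicle. Triplicate on three occasions.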

Assay [12] can be described thus: (§4) Induction of apoptosis in human MCF-7TN-R cells at 2 times IC50 determined from MTT assay after 24 hrs by ELISA relative to control. Format: functional. An outline of the steps: (§5)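 MCF-7TN-R cells at 7500–10,000 per well in phenol-free DMEM adhered 24 h, then treated 24 h at twice the MTT-derived IC50. DNA fragmentation read with cell death detection ELISA. Normalized to MTT viability on the same plate, duplicate on three occasions.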

Another assay is filed under the species Homo sapiens. The description is as §4. Format: functional. In short, it runs like this: as §5
Assay [13] can be described thus: Cytotoxicity against human MCF-7TN-R cells assessed as cell viability after 24 to 48 hrs by MTT assay. Format: functional, cell-based.

Active and inactive are the calls of the source. No cut-off for these calls is given here.

In the case of `CCCCCCCCCC/C=C/C=C/[C@@H](O)[C@@H]1COC(C)(C)N1C(=O)OC(C)(C)C`, the IC50 with MCF7 [1] was determined as 5.69 µM; in [2], 9.91 µM; in the assay on MCF7 [3], 26.4 µM; in the assay on MDA-MB-231 [4] it was 3.17 µM; with MDA-MB-231 [5], 75.2 µM; in assay [6], 5.19 µM.
Consider `CCCCCCCCCCCCCCNC(=O)[C@H](CO)/N=C/c1ccccc1`, for which the IC50 is 13.8 µM in the assay with NCI/ADR-RES, 14.1 µM in the assay on MCF7 [7], 16.3 µM with OVCAR-8 and 10.1 µM in assay [10]. Besides, the Ratio in [8] came to 0.9; in [9], 0.8.
For `CCCCCCCCCCCCC/C=C/[C@@H](O)[C@H](CO)NC(=O)Cc1ccccc1`, the IC50 came out at 4.18 µM in the assay on MCF7 [1]; 4.74 µM in assay [2]; 37.3 µM in the assay on MCF7 [3]; 1.59 µM in the assay with MDA-MB-231 [4]; 51.2 µM with MDA-MB-231 [5]; 5.62 µM in assay [6].
In the case of `CCCCCCCCCCCCCCNC(=O)[C@H](CO)NC(=O)Cc1ccccc1`, the IC50 turned out to be 10.2 µM with MCF7 [1]; 29 µM in assay [2]; 234 µM with MCF7 [3]; 17.6 µM in the assay with MDA-MB-231 [4]; 10.1 µM in assay [6].
With `CCCCCCCCCC/C=C/C=C/C(=O)[C@@H]1COC(C)(C)N1C(=O)OC(C)(C)C`, the figures for the “fold change (FC)” value in assay [11] and in assay [12] were 1.86 and 3.09, respectively. For the same compound, the IC50 in the assay with MCF7 [1] was 5.07 µM; in assay [2], 4.05 µM; with MCF7 [3] it was 3.91 µM; in the assay on MDA-MB-231 [4] it was 1.45 µM; with MDA-MB-231 [5] it was 17.2 µM; in assay [6], 1.85 µM.
For `CCCCCCCCCCCCC/C=C/[C@@H](O)[C@H](CO)NC(=O)CCCCCCC`, in assay [11], the “fold change (FC)” value is 1.18. The outcome in the assay filed under Homo sapiens was Active.
For `CCCCCCCCCCC/C=C/C=C/[C@@H](O)[C@H](CO)NC(=O)CCCCCCC`, the IC50 in [13] turned out to be 11.3 µM.
Regarding `CCCCCCCCCC/C=C/C=C/C(=O)[C@H](CO)NC(=O)Cc1ccccc1`, the IC50 with NCI/ADR-RES was found to be 4.92 µM; with MCF7 [7], 3.92 µM; in the assay with MCF7 [1], 3.4 µM; in [2] it was 4.26 µM; in the assay on MCF7 [3], 22 µM; with OVCAR-8, 7.82 µM. The IC50 in assay [10] worked out at 3.92 µM; in the assay on MDA-MB-231 [4], 1.4 µM; with MDA-MB-231 [5], 161 µM; in [6], 1.81 µM. The “fold change (FC)” value in assay [11] is on record as 3.59; in [12], 4.3. Besides, the Ratio in [8] was 0.6; in assay [9], 1.
